From ChEMBL document CHEMBL1121739, “Inhibition of human acrosin by monosaccharides and related compounds: structure-activity relationships” (J Med Chem, 1981) come the findings set out here.

In the first assay the target is Acrosin (Homo sapiens) (UniProt P10323). Briefly: Compound was tested for inhibition of Human acrosin by phosphorylated monosaccharides. Also noted: concentration or dose not given beside the values. Particulars: concentration not given here. Summed up: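 Phosphorylated sugars, as barium salts in the D configuration, were tested at 100 mM, limited by solubility; the parent sugars were also run at 100 mM. Each was preincubated 5 min with purified human α-acrosin before adding BAEE or BAPA. The spectrophotometric 253 nm assay measured % inhibition relative to a no-inhibitor control.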
Sequence of Acrosin (Homo sapiens) (P10323 20-42 limits assumed): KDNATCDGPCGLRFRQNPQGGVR
Sequence of Acrosin (Homo sapiens) (P10323 43-343 limits assumed): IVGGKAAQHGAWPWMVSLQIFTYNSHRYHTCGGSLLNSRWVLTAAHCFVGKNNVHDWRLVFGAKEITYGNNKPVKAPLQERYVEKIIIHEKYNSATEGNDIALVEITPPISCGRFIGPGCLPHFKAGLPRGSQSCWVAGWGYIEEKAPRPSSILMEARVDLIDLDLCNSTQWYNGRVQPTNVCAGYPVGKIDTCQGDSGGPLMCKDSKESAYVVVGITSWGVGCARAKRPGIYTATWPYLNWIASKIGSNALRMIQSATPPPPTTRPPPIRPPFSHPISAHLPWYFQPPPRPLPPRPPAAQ
For `O=C[C@H](O)[C@@H](O)[C@@H](O)[C@H](O)CO`, the inhibition – broadly, the share of the control response that was lost under treatment – stood at 0%.
For the compound `O=P(O)(O)OC[C@H]1OC(O)(COP(=O)(O)O)[C@@H](O)[C@@H]1O` (some centres undefined), the inhibition turned out to be 18%.
The compound `O=P(O)(O)OC[C@H]1O[C@](O)(CO)[C@@H](O)[C@@H]1O` registered an inhibition of 7%.
As to `O=P(O)(O)OC[C@H]1OC(O)[C@H](O)[C@@H](O)[C@H]1O` (some centres undefined), the inhibition turned out to be 10%.
Still for that read-out and setting: the value for `O=P(O)(O)OC[C@@]1(O)O[C@H](CO)[C@@H](O)[C@@H]1O` was 9%.
On the same count and under the same terms, in the case of `OC[C@H]1O[C@H](O)[C@H](O)[C@@H]1O` it was 45%; in that of `O=C(CO)[C@@H](O)[C@H](O)[C@H](O)CO`, 46%.
Regarding `O=P(O)(O)OC[C@H]1O[C@H](O)[C@H](O)[C@@H]1O`, the inhibition was found to be 15%.
For `O=P(O)(O)OC1O[C@H](CO)[C@H](O)[C@H](O)[C@H]1O` (some centres undefined), the inhibition came to 3%.

For the next assay the target is unchanged. Briefly: Compound was tested for inhibition of Human acrosin by aldopentoses. Also noted: concentration or dose not given beside the values. The conditions noted are these: concentration not given here. Summed up:
(§1)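 Purified human α-acrosin (acetic acid extract of frozen sperm, then Sephadex G-150 and CM-cellulose). Sugar at 200 mM was preincubated with enzyme for 5 min at ambient temperature in 50 mM sodium phosphate, pH 7.5. The reaction was started with 5×10^-5 M BAEE or 3×10^-4 M BAPA and followed at 253 nm. Results are % inhibition of the no-inhibitor control rate, as mean ± SE.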
Compound `OC1OC[C@H](O)[C@H](O)[C@H]1O` (some centres undefined) gave an inhibition of 65%.
For `OC1OC[C@H](O)[C@@H](O)[C@@H]1O` (some centres undefined), the inhibition worked out at 40%.
In turn, `O[C@@H]1[C@H](O)[C@@H](O)OC[C@H]1O` (stereo in doubt; form 2) displayed an inhibition of 35%.
The compound `OC1OC[C@@H](O)[C@@H](O)[C@@H]1O` (some centres undefined) showed an inhibition of 50%.
Same read-out and setting: in the case of `O=C[C@H](O)[C@@H](O)[C@H](O)CO` it was 37%; in that of `OC[C@H]1O[C@H](O)[C@H](O)[C@@H]1O`, 65%; in that of `O[C@@H]1[C@H](O)[C@@H](O)OC[C@H]1O` (stereo in doubt; form 1), 50%.

The target is the same in another assay. The assay can be described thus: Compound was tested for inhibition of Human acrosin by aldoses.
Conditions: not given
Summed up:
(§2)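 Homologous aldoses or ketoses of different carbon chain lengths were each tested at 100 mM against purified human α-acrosin. The enzyme was preincubated with sugar for 5 min at ambient temperature, pH 7.5, with 3×10^-4 M BAPA as substrate and hydrolysis read spectrophotometrically at 253 nm. Results are % inhibition of control activity, as mean ± SE with n given.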
`O=CC(O)C(O)CO` (centres undefined) displayed an inhibition of 40%.
`OC1OC[C@@H](O)[C@@H](O)[C@@H]1O` (some centres undefined) had an inhibition of 36%.
Consider `OC[C@H]1OC(O)[C@@H](O)[C@@H](O)[C@@H]1O` (some centres undefined), for which the inhibition amounted to 48%.

The next assay shares this target. The assay can be described thus: Compound was tested for inhibition of Human acrosin by ketohexoses. The conditions noted are these: concentration not given here. The gist of the method:
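Purified human α-acrosin from acetic acid extracts of frozen sperm, run through Sephadex G-150 and CM-cellulose. Sugars at 200 mM were preincubated with the enzyme for 5 min at ambient temperature in 50 mM sodium phosphate, pH 7.5. Reaction started with 5×10^-5 M BAEE or 3×10^-4 M BAPA; hydrolysis followed at 253 nm. Percent inhibition versus inhibitor-free control, mean ± SE of 3–6 determinations.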
As for `O=P(O)(O)OC[C@H]1O[C@](O)(CO)[C@@H](O)[C@@H]1O`, the inhibition was 32%.
Still for that read-out and setting: the value for `O=C(CO)C(O)C(O)C(O)CO` (centres undefined) was 18%; that for `OCC1(O)OCC(O)C(O)C1O` (centres undefined) was 58%.
Regarding `O=C(CO)[C@@H](O)[C@H](O)[C@H](O)CO`, the inhibition amounted to 66%.

The target is the same in the next assay. The assay can be described thus: Compound was tested for inhibition of Human acrosin by aldohexoses. Also noted: concentration or dose not given beside the values. Particulars: concentration not given here. Summed up:
as §1
For `OC[C@H]1O[C@@H](O)[C@H](O)[C@@H](O)[C@H]1O` (stereo in doubt; form 2), the inhibition worked out at 12%.
As to `C[C@H](O)[C@@H](O)[C@@H](O)[C@H](O)C=O`, the inhibition came out at 20%.
On the same count and under the same terms, the value for `OC[C@H]1OC(O)[C@H](O)[C@H](O)[C@H]1O` (some centres undefined) was 0%; that for `OC[C@H]1OC(O)[C@H](O)[C@@H](O)[C@@H]1O` (some centres undefined) was 28%.
On the same count and under the same terms, the value for `OC[C@H]1OC(O)[C@@H](O)[C@@H](O)[C@@H]1O` (some centres undefined) was 60%; that for `OC[C@@H]1OC(O)[C@@H](O)[C@H](O)[C@H]1O` (some centres undefined) was 0%; that for `C[C@H]1OC(O)[C@H](O)[C@@H](O)[C@H]1O` (some centres undefined) was 62%.
Still for that read-out and setting: in the case of `OC[C@H]1O[C@@H](O)[C@H](O)[C@@H](O)[C@H]1O` (stereo in doubt; form 1) it was 34%.

A further assay shares this target. Briefly: Compound was tested for inhibition of Human acrosin by ketoses. The conditions noted are these: concentration not given here. The gist of the method:
as §2
In the case of `O=C(CO)CO`, the inhibition was 15%.
The same measure, in the same setting: in the case of `O=C(CO)[C@@H](O)[C@H](O)[C@H](O)CO` it was 47%.
`OC[C@H]1OC(O)(CO)[C@@H](O)[C@@H](O)[C@@H]1O` (some centres undefined): the inhibition was found to be 41%.
On to `O=C(CO)C(O)C(O)CO` (centres undefined), for which the inhibition is 38%.

For a further assay the target is unchanged. The assay can be described thus: Compound was tested for inhibition of Human acrosin by polyols. The conditions noted are these: concentration not given here.
For `OC[C@@H](O)[C@@H](O)[C@H](O)[C@H](O)CO`, the inhibition is 29%.
Take `O[C@H]1[C@H](O)[C@@H](O)[C@H](O)[C@@H](O)[C@H]1O`: the inhibition came to 30%.
On the same count and under the same terms, the value for `OCC(O)CO` was 28%; that for `OC[C@@H](O)[C@@H](O)[C@H](O)[C@@H](O)CO` was 38%.
